{"source": "ChEMBL document CHEMBL4049388", "about": "“Facile and efficient access to Androsten-17-(1',3',4')-pyrazoles and Androst-17β-(1',3',4')-pyrazoles via Vilsmeier reagents, and their antiproliferative activity evaluation in vitro” (Eur J Med Chem, 2017)", "key": {"HeLa [1]": {"system": "HeLa", "assay": "Induction of apoptosis in human HeLa cells assessed as total cells at late apoptotic stage at 5 uM after 24 hrs by Annexin-V-FITC/propidium iodide staining based flow cytometry (reference value: 0.03%)", "format": "functional", "method_in_brief": "(§1)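 Hela cells seeded at 10^6 per well and stabilized 24 h at 37 °C, 5% CO2. Then treated 24 h at 2.5, 5.0 or 7.5 μM, DMSO negative control. Cells washed in cold PBS, resuspended at 1×10^6 cells/mL in cold binding buffer, stained with annexin V-FITC then PI for 15 min in dark, analysed by flow cytometry.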"}, "HeLa [2]": {"system": "HeLa", "assay": "Induction of apoptosis in human HeLa cells assessed as gated cells at early apoptotic stage at 2.5 uM after 24 hrs by Annexin-V-FITC/propidium iodide staining based flow cytometry (reference value: 0.04%)", "format": "functional", "method_in_brief": "as §1"}, "HeLa [3]": {"system": "HeLa", "assay": "Induction of apoptosis in human HeLa cells assessed as total cells at viable stage at 5 uM after 24 hrs by Annexin-V-FITC/propidium iodide staining based flow cytometry (reference value: 96.16%)", "format": "functional", "method_in_brief": "as §1"}, "HeLa [4]": {"system": "HeLa", "assay": "Induction of apoptosis in human HeLa cells assessed as irregular nucleus at 7.5 uM after 48 hrs by Hoechst 33342 staining based fluorescence microscopic method", "format": "functional, cell-based", "method_in_brief": "(§2)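 Hela cells seeded at 10^6 per well on cover slips and incubated 16 h. Then exposed 48 h at 2.5, 5.0 or 7.5 μM, DMSO negative control. Cells fixed in 4% paraformaldehyde for 15 min, washed in PBS, stained with Hoechst 33342 for 10 min. Nuclear morphology viewed by fluorescence microscopy, ex 350 nm / em 460 nm.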"}, "HeLa [5]": {"system": "HeLa", "assay": "Induction of apoptosis in human HeLa cells after 48 hrs by Hoechst 33342 staining based fluorescence microscopic method", "format": "functional, cell-based", "method_in_brief": "as §2"}, "MCF7": {"system": "MCF7", "assay": "Cytotoxicity against human MCF7 cells assessed as growth inhibition at 10 uM after 72 hrs by SRB assay relative to control", "format": "functional", "settings": "MCF7, 72 h, read-out: GI", "method_in_brief": "(§3)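 SRB single-dose screen at 10 μM on 293T, A549, Hela and MCF-7 cells. Results reported as percent inhibitory ratio (mean ± SD).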"}, "HeLa [6]": {"system": "HeLa", "assay": "Induction of apoptosis in human HeLa cells assessed as total cells at viable stage at 7.5 uM after 24 hrs by Annexin-V-FITC/propidium iodide staining based flow cytometry (reference value: 96.16%)", "format": "functional", "method_in_brief": "as §1"}, "[7]": {"assay": "Cytotoxicity against human 293T cells assessed as growth inhibition at 10 uM after 72 hrs by SRB assay relative to control", "format": "cell-based", "settings": "HEK-293T cells, read-out: GI", "method_in_brief": "as §3"}, "HeLa [8]": {"system": "HeLa", "assay": "Induction of apoptosis in human HeLa cells assessed as gated cells at early apoptotic stage at 7.5 uM after 24 hrs by Annexin-V-FITC/propidium iodide staining based flow cytometry (reference value: 0.04%)", "format": "functional", "method_in_brief": "as §1"}, "HeLa [9]": {"system": "HeLa", "assay": "Induction of apoptosis in human HeLa cells assessed as gated cells at late apoptotic stage at 7.5 uM after 24 hrs by Annexin-V-FITC/propidium iodide staining based flow cytometry (reference value: 0.03%)", "format": "functional", "method_in_brief": "as §1"}, "HeLa [10]": {"system": "HeLa", "assay": "Induction of apoptosis in human HeLa cells assessed as gated cells at necrotic stage at 5 uM after 24 hrs by Annexin-V-FITC/propidium iodide staining based flow cytometry (reference value: 0.05%)", "format": "functional", "method_in_brief": "as §1"}, "HeLa [11]": {"system": "HeLa", "assay": "Induction of apoptosis in human HeLa cells assessed as total cells at early apoptotic stage at 2.5 uM after 24 hrs by Annexin-V-FITC/propidium iodide staining based flow cytometry (reference value: 0.04%)", "format": "functional", "method_in_brief": "as §1"}, "A549": {"system": "A549", "assay": "Cytotoxicity against human A549 cells assessed as growth inhibition at 10 uM after 72 hrs by SRB assay relative to control", "format": "functional", "settings": "A549, 72 h, read-out: GI", "method_in_brief": "as §3"}, "HeLa [12]": {"system": "HeLa", "assay": "Cell cycle arrest in human HeLa cells assessed as accumulation at G1 phase at 2.5 uM after 24 hrs by propidium iodide staining based flow cytometry (reference value: 56.72%)", "format": "functional"}, "HeLa [13]": {"system": "HeLa", "assay": "Induction of apoptosis in human HeLa cells assessed as nuclear condensation at 7.5 uM after 48 hrs by Hoechst 33342 staining based fluorescence microscopic method", "format": "functional, cell-based", "method_in_brief": "as §2"}, "HeLa [14]": {"system": "HeLa", "assay": "Induction of apoptosis in human HeLa cells assessed as total cells at early apoptotic stage at 7.5 uM after 24 hrs by Annexin-V-FITC/propidium iodide staining based flow cytometry (reference value: 0.04%)", "format": "functional", "method_in_brief": "as §1"}, "HeLa [15]": {"system": "HeLa", "assay": "Induction of apoptosis in human HeLa cells assessed as total cells at necrotic stage at 7.5 uM after 24 hrs by Annexin-V-FITC/propidium iodide staining based flow cytometry (reference value: 0.05%)", "format": "functional", "method_in_brief": "as §1"}, "HeLa [16]": {"system": "HeLa", "assay": "Cell cycle arrest in human HeLa cells assessed as accumulation at G2 phase at 5 uM after 24 hrs by propidium iodide staining based flow cytometry (reference value: 24.36%)", "format": "functional"}, "HeLa [17]": {"system": "HeLa", "assay": "Cytotoxicity against human HeLa cells assessed as growth inhibition at 10 uM after 72 hrs by SRB assay relative to control", "format": "functional", "settings": "read-out: GI", "method_in_brief": "as §3"}, "HeLa [18]": {"system": "HeLa", "assay": "Cell cycle arrest in human HeLa cells assessed as accumulation at S phase at 5 uM after 24 hrs by propidium iodide staining based flow cytometry (reference value: 18.92%)", "format": "functional"}, "HeLa [19]": {"system": "HeLa", "assay": "Induction of apoptosis in human HeLa cells assessed as gated cells at viable stage at 7.5 uM after 24 hrs by Annexin-V-FITC/propidium iodide staining based flow cytometry (reference value: 99.88%)", "format": "functional", "method_in_brief": "as §1"}, "HeLa [20]": {"system": "HeLa", "assay": "Induction of apoptosis in human HeLa cells assessed as total cells at early apoptotic stage at 5 uM after 24 hrs by Annexin-V-FITC/propidium iodide staining based flow cytometry (reference value: 0.04%)", "format": "functional", "method_in_brief": "as §1"}, "HeLa [21]": {"system": "HeLa", "assay": "Induction of apoptosis in human HeLa cells after 24 hrs by Annexin-V-FITC/propidium iodide staining based flow cytometry", "format": "functional, cell-based", "method_in_brief": "as §1"}, "HeLa [22]": {"system": "HeLa", "assay": "Cell cycle arrest in human HeLa cells assessed as accumulation at G1 phase at 5 uM after 24 hrs by propidium iodide staining based flow cytometry (reference value: 56.72%)", "format": "functional"}, "HeLa [23]": {"system": "HeLa", "assay": "Cell cycle arrest in human HeLa cells assessed as accumulation at G2 phase at 7.5 uM after 24 hrs by propidium iodide staining based flow cytometry (reference value: 24.36%)", "format": "functional"}, "HeLa [24]": {"system": "HeLa", "assay": "Cell cycle arrest in human HeLa cells assessed as accumulation at S phase after 24 hrs by propidium iodide staining based flow cytometry", "format": "functional"}, "HeLa [25]": {"system": "HeLa", "assay": "Cell cycle arrest in human HeLa cells assessed as accumulation at G2 phase at 2.5 uM after 24 hrs by propidium iodide staining based flow cytometry (reference value: 24.36%)", "format": "functional"}, "HeLa [26]": {"system": "HeLa", "assay": "Induction of apoptosis in human HeLa cells assessed as gated cells at late apoptotic stage at 5 uM after 24 hrs by Annexin-V-FITC/propidium iodide staining based flow cytometry (reference value: 0.03%)", "format": "functional", "method_in_brief": "as §1"}, "HEK-293T": {"system": "HEK-293T", "assay": "Cytotoxicity against human 293T cells after 72 hrs by SRB assay", "format": "cell-based", "method_in_brief": "(§4)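 SRB assay on 293T, A549, Hela and MCF-7 cells, with cisplatin as reference control. IC50 calculated for each compound from triplicate assays.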"}, "HeLa [27]": {"system": "HeLa", "assay": "Cytotoxicity against human HeLa cells after 72 hrs by SRB assay", "format": "functional, cell-based", "method_in_brief": "as §4"}, "HeLa [28]": {"system": "HeLa", "assay": "Induction of apoptosis in human HeLa cells assessed as gated cells at viable stage at 2.5 uM after 24 hrs by Annexin-V-FITC/propidium iodide staining based flow cytometry (reference value: 99.88%)", "format": "functional", "method_in_brief": "as §1"}}, "note": "Calls of active or inactive are those of the source. No cut-off for these calls is given here."}
{"smiles": "CCNCc1cn(-c2ccccc2)nc1C1=CC[C@H]2[C@@H]3CC=C4C[C@@H](O)CC[C@]4(C)[C@H]3CC[C@]12C", "values": [{"measurement": "Activity", "setting": "HeLa [1]", "value": 0.31, "unit": "%"}, {"measurement": "Activity", "setting": "HeLa [2]", "value": 0.59, "unit": "%"}, {"measurement": "Activity", "setting": "HeLa [3]", "value": 80.32, "unit": "%"}, {"measurement": "Activity", "setting": "HeLa [4]", "value": "Active"}, {"measurement": "Activity", "setting": "HeLa [5]", "value": "Dose-dependent effect"}, {"measurement": "inhibition of growth at 10 µM", "setting": "MCF7", "value": 89.3, "unit": "%"}, {"measurement": "Activity", "setting": "HeLa [6]", "value": 78.35, "unit": "%"}, {"measurement": "inhibition at 72 h, 10 µM", "setting": "[7]", "value": 94.2, "unit": "%"}, {"measurement": "Activity", "setting": "HeLa [8]", "value": 8.37, "unit": "%"}, {"measurement": "Activity", "setting": "HeLa [9]", "value": 1.01, "unit": "%"}, {"measurement": "Activity", "setting": "HeLa [10]", "value": 3.79, "unit": "%"}, {"measurement": "Activity", "setting": "HeLa [11]", "value": 0.58, "unit": "%"}, {"measurement": "inhibition of growth at 10 µM", "setting": "A549", "value": 91.3, "unit": "%"}, {"measurement": "Activity", "setting": "HeLa [12]", "value": 51.99, "unit": "%"}, {"measurement": "Activity", "setting": "HeLa [13]", "value": "Active"}, {"measurement": "Activity", "setting": "HeLa [14]", "value": 7.5, "unit": "%"}, {"measurement": "Activity", "setting": "HeLa [15]", "value": 2.79, "unit": "%"}, {"measurement": "Activity", "setting": "HeLa [16]", "value": 22.53, "unit": "%"}, {"measurement": "inhibition of growth at 10 µM", "setting": "HeLa [17]", "value": 92.8, "unit": "%"}, {"measurement": "Activity", "setting": "HeLa [18]", "value": 24.34, "unit": "%"}, {"measurement": "Activity", "setting": "HeLa [19]", "value": 87.49, "unit": "%"}, {"measurement": "Activity", "setting": "HeLa [20]", "value": 2.08, "unit": "%"}, {"measurement": "Activity", "setting": "HeLa [21]", "value": "Dose-dependent effect"}, {"measurement": "Activity", "setting": "HeLa [22]", "value": 53.13, "unit": "%"}, {"measurement": "Activity", "setting": "HeLa [23]", "value": 25.31, "unit": "%"}, {"measurement": "Activity", "setting": "HeLa [24]", "value": "Dose-dependent effect"}, {"measurement": "Activity", "setting": "HeLa [25]", "value": 25.6, "unit": "%"}, {"measurement": "Activity", "setting": "HeLa [26]", "value": 0.36, "unit": "%"}, {"measurement": "IC50", "setting": "HEK-293T", "value": 0.87, "unit": "µM"}, {"measurement": "IC50", "setting": "HeLa [27]", "value": 0.53, "unit": "µM"}, {"measurement": "Activity", "setting": "HeLa [28]", "value": 97.93, "unit": "%"}]}
